Experimental data from different studies.
Each line is one published result; the experiments were not run side by side.

CCN(CC)CCCC[C@H](NC(=O)[C@H](CC(C)C)NC(=O)[C@H](C)NC(=O)[C@H](Cc1ccccc1)NC(=O)c1ccc(C(C)(C)C)cc1)C(=O)N[C@@H](CO)C(=O)OC
AUC(0-inf) (male Swiss mouse, blood; intravenous, 3 mg/kg): 1890 ng·h/mL

C[C@]12CC[C@H](n3ccnc3)CC1=CC[C@@H]1[C@@H]2CC[C@]2(C)C(n3cnc4ccccc43)=CC[C@@H]12.Cl.Cl
AUC(0-t) (male CD-1 mouse, plasma; oral, 10 mg/kg): 32500 ng·h/mL

NCC(=O)Nc1ccc(-n2nc(C(F)(F)F)cc2-c2ccc3c(ccc4ccccc43)c2)cc1
AUC(0-inf) (mouse, plasma; oral, 80 mg/kg, single dose): 81800 ng·h/mL

C[C@]12CC[C@H](O)CC1=CC[C@@H]1[C@@H]2CC[C@]2(C)C(n3cnc4ccccc43)=CC[C@@H]12.Cl
AUC(0-t) (mouse, plasma; intravenous, 1 mg/kg): 44.3 ng·h/mL

CCC[C@@](N)(CO)CCc1ccc(OCCCCCC(C)C)cc1
AUC(0-t) (mouse, plasma; oral, 50 mg/kg): 5.02 µM·h

Cc1cc(C)nc(Nc2ncc(C(=O)NCCc3c(C)[nH]c4ccccc34)cn2)c1
AUC(0-inf) (C57BL/6 mouse, plasma; intraperitoneal, 8.8 mg/kg): 1050 ng·h/mL

CN[C@H](CC(C)C)C(=O)N[C@H]1C(=O)N[C@@H](CC(N)=O)C(=O)N[C@H]2C(=O)NC3C(=O)N[C@H](C(=O)N[C@H](C(=O)NCCC[N+](C)(C)C)c4cc(O)cc(O)c4-c4cc3ccc4O)[C@H](O)c3ccc(c(Cl)c3)Oc3cc2cc(c3OC2OC(CO)C(O)[C@H](O)[C@@H]2O[C@H]2CC(C)(NCc3ccc(-c4ccc(Cl)cc4)cc3)[C@H](O)[C@H](C)O2)Oc2ccc(cc2Cl)[C@H]1O (some centres unmarked)
AUC (mouse, plasma; intravenous, 50 mg/kg): 430000 ng·h/mL

CN1CCCCC1Cn1cc(C(=O)c2cc([N+](=O)[O-])ccc2I)c2ccccc21 (racemic)
AUC (mouse, plasma; intravenous, 25 mg/kg): 5830 ng·h/mL
